The source of these data is ChEMBL document CHEMBL1641520, “Design, synthesis, and biological evaluation of novel water-soluble N-mustards as potential anticancer agents” (Bioorg Med Chem, 2011).

Calls of active or inactive are those of the source. No cut-off for these calls is given here.

Data set [1] has as its system CCRF-CEM. Description: Cytotoxicity against vinblastine-resistant human CCRF-CEM cells after 72 hrs by XTT assay. The data set is classed as functional, cell-based. The procedure, abridged:
(§1)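 CCRF-CEM leukemia cells and their taxol- or vinblastine-resistant sublines given compound for 72 h. XTT read-out: after phenazine methosulfate–XTT, 6 h at 37 °C, absorbance at 450 and 630 nm. IC50 from median-effect analysis of dose-effect data at six or seven concentrations.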

A short description of data set [2]: Cell cycle arrest in human H1299 cells assessed as accumulation at S phase at 10 uM after 24 hrs by propidium iodide staining-based flow cytometry. Conditions: NCI-H1299. In kind it is functional. The gist of the method: (§2)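 H1299 non-small cell lung carcinoma cells exposed to compound for 24 h. Attached cells trypsinized, PBS-washed, fixed in ice-cold 70% ethanol for 30 min. Stained with 4 µg/ml propidium iodide in PBS with 1% Triton X-100 and 0.1 mg/ml RNase A. Analyzed by flow cytometry; phase percentages taken from DNA histograms.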

Data set [3] relates to PC-3. Nature of the data set: Anticancer activity against human PC3 cells xenografted in athymic mouse assessed as tumor suppression at 40 mg/kg, iv Q2D for 3 days. In kind it is functional. Conditions: PC-3, 72 h. The gist of the method: (§3)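 Athymic nu/nu nude mice (male, ≥6 weeks, 20–24 g) carrying human tumor xenografts; dosing iv via tail vein, Q2D, in vehicle of DMSO/Tween 80/saline (50:40:160 µL). Dose level is the maximal tolerated dose determined beforehand. Tumor volume by caliper (length × width × height or width). Body weight taken as total minus tumor weight (1 mm³ = 1 mg). n = 4–5 mice.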

Data set [4] has as its system PC-3. Nature of the data set: Anticancer activity against human PC3 cells xenografted in athymic mouse assessed as tumor suppression at 30 mg/kg, iv Q2D for 4 days. In kind it is functional. Conditions: PC-3, 96 h. The procedure, abridged:
as §3

A short description of data set [5]: Cell cycle arrest in human H1299 cells assessed as accumulation at G2/M phase at 10 uM after 24 hrs by propidium iodide staining-based flow cytometry. In kind it is functional. Conditions: NCI-H1299. The procedure, abridged:
as §2
A general note: In flow cytometry, cells or beads pass a laser one at a time.

The nature of data set [6]: Cell cycle arrest in human H1299 cells assessed as accumulation at G1 phase at 10 uM after 24 hrs by propidium iodide staining-based flow cytometry. In kind it is functional. Conditions: NCI-H1299. The gist of the method: as §2
Data set [7] can be described thus: Cell cycle arrest in human H1299 cells assessed as accumulation at S phase at 5 uM after 24 hrs by propidium iodide staining-based flow cytometry. In kind it is functional. Conditions: NCI-H1299. The procedure, abridged: as §2
Data set [8] relates to HCT-116. Description: Cytotoxicity against human HCT116 cells after 72 hrs by SRB assay. The data set is classed as functional, cell-based. Conditions: HCT-116, 72 h. The gist of the method:
(§4)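 MX-1 breast and HCT-116 colon carcinoma cells exposed to compound for 72 h; growth measured by sulforhodamine B assay. IC50 from median-effect analysis of dose-effect data at six or seven concentrations.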

For data set [9], the system named is PC-3. Nature of the data set: Cytotoxicity against human PC3 cells after 72 hrs by alamar blue assay. In kind it is functional, cell-based. Conditions: PC-3, 72 h. The gist of the method: (§5)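 H1299, PC3, CL1-0, CL1-5 and MCF-7 cells exposed to compound for 72 h. Alamar blue added, then 6 h at 37 °C; absorbance at 570 and 600 nm. IC50 from median-effect analysis of dose-effect data at six or seven concentrations.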
(In general: Alamar Blue is a resazurin reagent that responds to reducing activity.)

Data set [10] has as its system CCRF-CEM. Description: Selectivity ratio of IC50 for taxol-resistant human CCRF-CEM cells to IC50 for human CCRF-CEM cells. In kind it is functional.
Data set [11] relates to CCRF-CEM. Description: Cytotoxicity against human CCRF-CEM cells after 72 hrs by XTT assay. In kind it is functional, cell-based. The procedure, abridged:
as §1
For orientation: Formazan colour is commonly taken as a measure of viable cells.

Data set [12] can be described thus: Cell cycle arrest in human H1299 cells assessed as accumulation at S phase at 2.5 uM after 24 hrs by propidium iodide staining-based flow cytometry. The data set is classed as functional. Conditions: NCI-H1299. The procedure, abridged:
as §2

A short description of data set [13]: Cell cycle arrest in human H1299 cells assessed as accumulation at sub-G1 phase at 10 uM after 24 hrs by propidium iodide staining-based flow cytometry. In kind it is functional. Conditions: NCI-H1299. The procedure, abridged:
as §2

For data set [14], the system named is MX1. Nature of the data set: Cytotoxicity against human MX1 cells after 72 hrs by SRB assay. The data set is classed as functional, cell-based. Conditions: MX1, 72 h. The procedure, abridged: as §4
Data set [15] deals with CCRF-CEM. Description: Cytotoxicity against taxol-resistant human CCRF-CEM cells after 72 hrs by XTT assay. In kind it is functional, cell-based. The procedure, abridged:
as §1

The nature of data set [16]: Cell cycle arrest in human H1299 cells assessed as accumulation at sub-G1 phase at 5 uM after 24 hrs by propidium iodide staining-based flow cytometry. The data set is classed as functional. Conditions: NCI-H1299. The gist of the method: as §2
The test system of the next data set is MCF7. Description: Cytotoxicity against human MCF7 cells after 72 hrs by alamar blue assay. Conditions: MCF7, 72 h. In kind it is functional, cell-based. The gist of the method: as §5
Data set [17] can be described thus: Cytotoxicity against human H1299 cells after 72 hrs by alamar blue assay. Conditions: NCI-H1299, 72 h. In kind it is functional, cell-based. The gist of the method: as §5
Data set [18] has as its system MX1. Nature of the data set: Anticancer activity against human MX1 cells xenografted in athymic mouse assessed as complete tumor remission at 30 mg/kg, iv Q2D for 5 days measured after 70 days of tumor implantation. In kind it is functional, organism-based. The arrangement: dose 30 mg/kg. The procedure, abridged:
as §3

Data set [19] is described as follows: Mean residence time in Sprague-Dawley rat at 1 mg/kg, iv by LC-MS/MS analysis. The data set is classed as ADME, organism-based. Further details: dose 1 mg/kg, route intravenous. Conditions: in vivo.
The next data set deals with Nucleic Acid. Description: Binding affinity to Escherichia coli plasmid EGFP-N1 DNA at 1 to 10 uM after 22 hrs by alkaline agarose gel shift assay. The data set is classed as nucleic-acid assay. The procedure, abridged: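 Purified pEGFP-N1 plasmid DNA (1500 ng) incubated with compound (1–20 µM) in 3 mM NaCl/1 mM sodium phosphate pH 7.4/1 mM EDTA for 2 h at 37 °C. Linearized with BamHI, ethanol-precipitated, denatured in 0.5 N NaOH-10 mM EDTA. Run on 0.8% alkaline agarose gel at 4 °C, 18 V for 22 h. Ethidium bromide stain; cross-linked double-stranded DNA scored against single-stranded DNA.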

Data set [20] deals with U-87MG ATCC. Description: Anticancer activity against human U87MG cells xenografted in athymic mouse assessed as tumor suppression at 30 mg/kg, iv Q2D for 6 days. Further details: dose 30 mg/kg. In kind it is functional, organism-based. The gist of the method:
as §3

A short description of data set [21]: Cell cycle arrest in human H1299 cells assessed as accumulation at G1 phase at 5 uM after 24 hrs by propidium iodide staining-based flow cytometry. In kind it is functional. Conditions: NCI-H1299. The gist of the method: as §2
Data set [22] concerns CCRF-CEM. Description: Selectivity ratio of IC50 for vinblastine-resistant human CCRF-CEM cells to IC50 for human CCRF-CEM cells. The data set is classed as functional.
Data set [23] in a line: Cell cycle arrest in human H1299 cells assessed as accumulation at G2/M phase at 5 uM after 24 hrs by propidium iodide staining-based flow cytometry. Conditions: NCI-H1299. The data set is classed as functional. The procedure, abridged: as §2
A short description of data set [24]: Cell cycle arrest in human H1299 cells assessed as accumulation at sub-G1 phase at 2.5 uM after 24 hrs by propidium iodide staining-based flow cytometry. The data set is classed as functional. Conditions: NCI-H1299. The procedure, abridged:
as §2

Data set [25] concerns HCT-116. Description: Anticancer activity against human HCT116 cells xenografted in athymic mouse assessed as tumor suppression at 30 mg/kg, iv Q2D for 5 days. In kind it is functional. Conditions: HCT-116, 120 h. The gist of the method: as §3
A short description of data set [26]: Steady state clearance in Sprague-Dawley rat at 1 mg/kg, iv up to 24 hrs by LC-MS/MS analysis. In kind it is ADME, organism-based. The arrangement: dose 1 mg/kg, route intravenous. Conditions: in vivo, read-out: CLss.
Data set [27] can be described thus: Cytotoxicity against human CL1-5 cells after 72 hrs by alamar blue assay. The data set is classed as functional, cell-based. Conditions: CL1-5, 72 h. The procedure, abridged:
as §5

Data set [28] in a line: Cell cycle arrest in human H1299 cells assessed as accumulation at G1 phase at 2.5 uM after 24 hrs by propidium iodide staining-based flow cytometry. In kind it is functional. Conditions: NCI-H1299. The gist of the method: as §2
The nature of data set [29]: Cytotoxicity against human CL1-0 cells after 72 hrs by alamar blue assay. In kind it is functional, cell-based. Conditions: CL1-0, 72 h. The gist of the method: as §5
Data set [30] can be described thus: Cell cycle arrest in human H1299 cells assessed as accumulation at G2/M phase at 2.5 uM after 24 hrs by propidium iodide staining-based flow cytometry. In kind it is functional. Conditions: NCI-H1299. The gist of the method:
as §2

The test system of data set [31] is U-87MG ATCC. Conditions: Homo sapiens, 80 mg/kg.

The term IC50 denotes the concentration at which inhibition is half-maximal. Higher therefore signals a need for much substance. What is called inhibition in vivo is the share of the control response that was lost under treatment. One may read the MRT as a mean duration of stay, worked out from the concentration-time curve. For `CN(C)CCNC(=O)c1cccc(NC(=O)Nc2ccc(N(CCCl)CCCl)cc2)c1.Cl`, the IC50 with CCRF-CEM [1] turned out to be 800 nM; with HCT-116 [8], 690 nM; in the data set on PC-3 [9] it was 1880 nM; with CCRF-CEM [11], 130 nM; in the data set with MX1 [14], 570 nM; in the data set on CCRF-CEM [15] it was 1220 nM. In addition, the half-maximal inhibitory concentration (IC50) with MCF7 was 630 nM; in data set [17] it was 10400 nM; in data set [27], 6080 nM; in data set [29], 14600 nM. The Activity in [2] is 5.2%; in [5], 62.3%; in data set [6], 6.5%; in data set [7], 8.8%; in [12], 1.8%; in data set [13], 26%. The Activity in data set [16] stood at 19.7%; in data set [21] it was 10.7%; in [23] it was 60.8%; in [24], 20%; in data set [28] it was 2.3%; in data set [30] it was 55.9%. Moreover, the inhibition in vivo at 40 mg/kg in the data set on PC-3 [3] was greater than 99%. The inhibition in vivo at 30 mg/kg in the data set on PC-3 [4] is greater than 99%; with HCT-116 [25] it was greater than 95%. Further, the “Ratio IC50” value with CCRF-CEM [10] worked out at 9.4; in the data set on CCRF-CEM [22], 6.2. Also, the inhibition entry in the data set on MX1 [18] and in the data set with U-87MG ATCC [20] was “Active” each time. The compound also yielded an MRT in data set [19] of 6.6 min. Further, the outcome in the data set on Nucleic Acid was Active. Besides, in data set [26], the clearance was found to be 18 mL/min/kg.
Take `O=P1(N(CCCl)CCCl)NCCCO1` (centres undefined): the inhibition result in the data set on U-87MG ATCC [31] was “Active”.
For `CN(C)CCCOc1ccc(NC(=O)Nc2ccc(N(CCCl)CCCl)cc2)cc1.Cl`, the IC50 with CCRF-CEM [1] came out at 1260 nM; in the data set with HCT-116 [8], 290 nM; with PC-3 [9], 940 nM; in the data set with CCRF-CEM [11], 120 nM; in the data set on MX1 [14] it was 260 nM; in the data set with CCRF-CEM [15], 1360 nM. Besides, the half-maximal inhibitory concentration (IC50) was found to be 1320 nM in the data set on MCF7, 9790 nM in data set [17], 5110 nM in [27] and 7090 nM in [29]. For the same compound, the results for the “Ratio IC50” value in the data set with CCRF-CEM [10] and with CCRF-CEM [22] were 11.8 and 10.9, respectively. The outcome with Nucleic Acid was Active.
Take `Cl.O=C(Nc1ccc(N(CCCl)CCCl)cc1)Nc1cccc(C(=O)NCCN2CCCCC2)c1`: the IC50 in the data set on CCRF-CEM [1] is 10500 nM; in the data set with HCT-116 [8], 310 nM; in the data set with PC-3 [9] it was 1700 nM; in the data set on CCRF-CEM [11], 270 nM; in the data set with MX1 [14], 730 nM; with CCRF-CEM [15], 4620 nM. Besides, the IC50 is 1180 nM with MCF7, 6220 nM in data set [17], 4640 nM in [27] and 8670 nM in data set [29]. Besides, the “Ratio IC50” value was 17 in the data set with CCRF-CEM [10] and 43.7 with CCRF-CEM [22]. The outcome with Nucleic Acid was Active.
